In ChEMBL document CHEMBL1127691, “Discovery, synthesis, and bioactivity of bis(heteroaryl)piperazines. 1. A novel class of non-nucleoside HIV-1 reverse transcriptase inhibitors” (J Med Chem, 1994):

What was measured:
[1] = test system: MT2; assay: Effective antiviral dose required to block the spread of HIV-1 IIIb infection in MT-2 cells by monitoring the formation of syncytia; format: functional; conditions: Homo sapiens, read-out: ED50 (the source's name)
Procedure, shortened: (§1)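 MT-2 cells infected with HIV-1 IIIb at MOI 0.001, held at 37 °C in 5% CO2. Syncytium formation scored 4 days post-infection, at peak cytopathic effect. ED50 is the dose giving 50% reduction in syncytia; some values were estimated, and ">" means 50% was not reached at the top concentration.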

[2] = test system: MT2; assay: Tested for the drug concentration required to decrease HIV-1IIIb infected MT-2 cell viability compared to uninfected controls; format: functional; conditions: Homo sapiens
Procedure, shortened: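 MT-2 cells with HIV-1 IIIb (MOI 0.001), 4-day culture. Viability by trypan blue exclusion. CC50 is the concentration lowering viability relative to uninfected controls; mostly estimated.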

[3] = Selective index is the ratio of inhibitory concentrations of cellular DNA polymerase delta to HIV-1 reverse transcriptase
Procedure, shortened: (§2)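 Index = IC50 for cellular DNA polymerase α or δ divided by IC50 for HIV-1 RT. RT IC50 measured with recombinant RT and poly(rA):oligo(dT)10 template:primer.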

[4] = test system: Human immunodeficiency virus 1; assay: (§3) Effective antiviral dose required to block the spread of HIV-1D34 infection in human peripheral blood mononuclear cells; format: functional; conditions: read-out: ED50 (the source's name)
Procedure, shortened: (§4)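 PBMC (1 × 10^6 cells) infected with HIV-1 D34 inoculum containing 1 ng p24, cultured at 37 °C in 5% CO2. Replication read as supernatant p24 at day 4. ED50 = 50% effective antiviral dose, estimated in some cases.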

[5] = Selective index is the ratio of inhibitory concentrations of cellular DNA polymerase alpha to HIV-1 reverse transcriptase; procedure, shortened: as §2
[6] = Tested for the drug concentration required to decrease […] infected human peripheral blood mononuclear cell viability compared to uninfected controls; format: functional
Procedure, shortened: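 Uninfected and HIV-1 D34-infected PBMC at 37 °C, 5% CO2. Viability taken from mitogen-stimulated cell proliferation. CC50 is the concentration lowering viability relative to uninfected controls; mostly estimated.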

[7] = biological target: Human immunodeficiency virus type 1 reverse transcriptase (Human immunodeficiency virus 1) (UniProt Q72547); assay: In vitro inhibitory activity against HIV-1 reverse transcriptase at 100 uM
Procedure, shortened: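 Recombinant HIV-1 RT (p51/p66 heterodimer, 90–95% pure, 0.0274 μM) with poly(rA) 10 μg/mL and (dT)10 primer 5 μg/mL; 8 μM α-35S-dTTP, 50 mM Tris-HCl pH 8.3, 10 mM MgCl2, 60 mM NaCl, 20 mM DTT, 0.05% NP-40. 37 °C, 15 min; TCA-precipitated label counted on filters. Percent inhibition at 100 μM, mean of at least two determinations.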

[8] = as §3; format: functional; conditions: read-out: ED50 (the source's name); procedure, shortened: as §4
[9] = test system: MT2; assay: Effective antiviral dose required to block the spread of HIV-1 IIIb infection in MT-2 cells by monitoring the formation of syncytia.; format: functional; conditions: Homo sapiens, read-out: ED50 (the source's name); procedure, shortened: as §1

CCNc1cccnc1N1CCN(C(=O)c2cc3ccccc3[nH]2)CC1
EC50 [1]: 300 nM | CC50 [2]: > 30 µM | Selectivity index [3]: 2800 | EC50 [4]: 10 nM | Selectivity index [5]: 1500 | CC50 [6]: > 10 µM

CC(C)(C)Nc1cccnc1N1CCN(C(=O)c2cc3ccccc3[nH]2)CC1
EC50 [1]: 200 nM | CC50 [2]: > 2.4 µM | Selectivity index [3]: 2500 | EC50 [4]: 10 nM | inhibition [7]: 89% | Selectivity index [5]: 225 | CC50 [6]: 10 µM

CCNc1ccccc1N1CCN(C(=O)c2cc(C)c(OC)c(C)c2)CC1
EC50 [8]: > 1000 nM | inhibition [7]: 21% | CC50 [6]: ~10 µM

CCNc1cccnc1N1CCN(Cc2cc(C)c(OC)c(C)c2)CC1
CC50 [2]: 15 µM | EC50 [9]: 2000 nM | Selectivity index [3]: > 60 | EC50 [4]: 1000 nM | inhibition [7]: 73% | Selectivity index [5]: 30 | CC50 [6]: > 10 µM

CCNc1cccnc1N1CCN(C(=O)c2cc3cc(F)ccc3[nH]2)CC1
EC50 [1]: < 300 nM | CC50 [2]: > 27 µM | Selectivity index [3]: 1670 | EC50 [4]: 1 nM | inhibition [7]: 93% | Selectivity index [5]: 220

CC(C)Nc1cccnc1N1CCN(C(=O)c2cc3cc(F)ccc3[nH]2)CC1
EC50 [1]: 300 nM | CC50 [2]: > 26 µM | Selectivity index [3]: 10000 | EC50 [4]: 3 nM | inhibition [7]: 96% | Selectivity index [5]: 810

CC(C)Nc1cccnc1N1CCN(C(=O)c2cc3ccccc3[nH]2)CC1
EC50 [1]: 300 nM | CC50 [2]: > 27 µM | Selectivity index [3]: 10000 | EC50 [4]: 1 nM | inhibition [7]: 96% | Selectivity index [5]: 1100 | CC50 [6]: > 10 µM
